Test results published in ChEMBL document CHEMBL1151473, “Posaconazole activity against Candida glabrata after exposure to caspofungin or amphotericin B” (2008).
Values after ≈ are worked out from the molar mass of the structure shown. Active and inactive are the calls of the source. The calls are words filed in the database; no cut-off is given here.

Columns and labels:
[1] = system: Nakaseomyces glabratus; assay: Antifungal activity against Candida glabrata isolate 4198 after 48 hrs by broth microdilution method; assay type: functional
Procedure, shortened: (§1)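 CLSI broth microdilution with final drug concentrations […], incubated at 35°C and read spectrophotometrically at 490 nm at 24 and 48 h. MIC is the first concentration giving 50% turbidity reduction versus control, or 90% for amphotericin B. Run in quintuplicate.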

[2] = system: Candida parapsilosis; assay: Antifungal activity against Candida parapsilosis ATCC 22019 after 48 hrs by broth microdilution method; assay type: functional; details: Lodderomyces parapsilosis, ATCC 22019, 48 h; procedure, shortened: as §1
[3] = system: Nakaseomyces glabratus; assay: Antifungal activity against Candida glabrata isolate 4293 after 48 hrs by broth microdilution method; assay type: functional; procedure, shortened: as §1
[4] = system: Nakaseomyces glabratus; assay: Antifungal activity against Candida glabrata isolate 4370 after 48 hrs by broth microdilution method; assay type: functional; procedure, shortened: as §1
[5] = system: Nakaseomyces glabratus; assay: Antifungal activity against Candida glabrata isolate 4205 after 48 hrs by broth microdilution method; assay type: functional; details: isolate 4205, 48 h; procedure, shortened: as §1
[6] = system: Nakaseomyces glabratus; assay: Antifungal activity against Candida glabrata isolate 4198 pretreated overnight with 0.5 times of caspofungin MIC measured after 48 hrs by broth microdilution method; assay type: functional
[7] = system: Nakaseomyces glabratus; assay: (§2) Antifungal activity against 1.04 x 10^8 CFU Candida glabrata isolate 4293 infected in CD1 mouse assessed as reduction in colony forming units treated with a therapeutic regimen of sterile saline solution from day 1 to day 2 followed by 30 mg/kg/day drug administration via oral gavage from day 3 to day 6 post viral challenge measured on day 7 postinfection relative to control; assay type: functional, organism-based
Procedure, shortened: (§3)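 CD1 male mice, 25 g, made neutropenic with intraperitoneal cyclophosphamide at 200 mg/kg/day on days −4, +1 and +4. Infected intravenously with C. glabrata 4293 in 0.2 ml. Therapy starts 24 h postchallenge: sterile saline placebo, then once-daily oral gavage in 0.2 ml. Kidney pairs homogenized and plated on Sabouraud dextrose agar for CFU; seven to eight animals per group; medians reported.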

[8] = system: Nakaseomyces glabratus; assay: Antifungal activity against Candida glabrata isolate 4293 at 15 ug/disk after 24 hrs by halo assay; assay type: functional; details: isolate 4293, 24 h, read-out: IZ
Procedure, shortened: (§4)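 Exposed or unexposed C. glabrata 4293 cells (1 x 10^6 CFU/ml) plated on Mueller-Hinton agar with methylene blue. 6-mm disks loaded with 20 µl posaconazole at 5 or 15 µg. Incubated at 35°C; inhibition zone diameters measured at 24 and 48 h; quintuplicate.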

[9] = system: Nakaseomyces glabratus; assay: Antifungal activity against Candida glabrata isolate 4293 pretreated overnight with 0.125 times of caspofungin MIC measured at 15 ug/disk after 24 hrs by halo assay; assay type: functional; details: read-out: IZ; procedure, shortened: as §4
[10] = system: Nakaseomyces glabratus; assay: Antifungal activity against Candida glabrata isolate 4293 pretreated overnight with 0.5 times of caspofungin MIC measured at 15 ug/disk after 24 hrs by halo assay; assay type: functional; details: read-out: IZ; procedure, shortened: as §4
[11] = system: Nakaseomyces glabratus; assay: Antifungal activity against Candida glabrata isolate 4293 assessed as viable yeast cells pretreated overnight with 0.25 ug/ml caspofungin measured at 0.5 ug/ml after 48 hrs; assay type: functional
[12] = system: Nakaseomyces glabratus; assay: Antifungal activity against Candida glabrata isolate 4205 pretreated overnight with 0.5 times of amphotericin B MIC measured after 48 hrs by broth microdilution method; assay type: functional
[13] = system: Nakaseomyces glabratus; assay: Antifungal activity against Candida glabrata isolate 4293 pretreated overnight with 0.5 times of caspofungin MIC measured after 48 hrs by broth microdilution method; assay type: functional
[14] = system: Nakaseomyces glabratus; assay: Antifungal activity against Candida glabrata isolate 4370 pretreated overnight with 0.5 times of caspofungin MIC measured after 48 hrs by broth microdilution method; assay type: functional
[15] = system: Nakaseomyces glabratus; assay: Antifungal activity against Candida glabrata isolate 4293 pretreated overnight with 0.5 times of caspofungin MIC measured at 5 ug/disk after 24 hrs by halo assay; assay type: functional; details: read-out: IZ; procedure, shortened: as §4
[16] = system: Nakaseomyces glabratus; assay: Antifungal activity against Candida glabrata isolate 4293 at 5 ug/disk after 24 hrs by halo assay; assay type: functional; details: isolate 4293, 24 h, read-out: IZ; procedure, shortened: as §4
[17] = system: Nakaseomyces glabratus; assay: Antifungal activity against Candida glabrata isolate 4293 assessed as viable yeast cells pretreated overnight with 0.015 ug/ml caspofungin measured at 0.5 ug/ml after 48 hrs; assay type: functional
[18] = system: Nakaseomyces glabratus; assay: Antifungal activity against Candida glabrata isolate 4293 pretreated overnight with 0.125 times of amphotericin B MIC measured at 5 ug/disk after 24 hrs by halo assay; assay type: functional; details: read-out: IZ; procedure, shortened: as §4
[19] = system: Nakaseomyces glabratus; assay: Antifungal activity against Candida glabrata isolate 4370 pretreated overnight with 0.5 times of amphotericin B MIC measured after 48 hrs by broth microdilution method; assay type: functional
[20] = system: Nakaseomyces glabratus; assay: Antifungal activity against Candida glabrata isolate 4293 assessed as viable yeast cells pretreated overnight with 0.015 ug/ml caspofungin measured at 4 ug/ml measured after 48 hrs; assay type: functional
[21] = system: Nakaseomyces glabratus; assay: Antifungal activity against Candida glabrata isolate 4293 assessed as viable yeast cells pretreated overnight with 0.25 ug/ml caspofungin measured at 4 ug/ml measured after 48 hrs; assay type: functional
[22] = system: Nakaseomyces glabratus; assay: Antifungal activity against Candida glabrata isolate 4293 pretreated overnight with 0.125 times of amphotericin B MIC measured at 15 ug/disk after 24 hrs by halo assay; assay type: functional; details: read-out: IZ; procedure, shortened: as §4
[23] = system: Nakaseomyces glabratus; assay: as §2, with “2.44” for “1.04”, “15” for “30”; assay type: functional, organism-based; procedure, shortened: as §3
[24] = system: Nakaseomyces glabratus; assay: Antifungal activity against Candida glabrata isolate 4198 pretreated overnight with 0.5 times of amphotericin B MIC measured after 48 hrs by broth microdilution method; assay type: functional
[25] = system: Nakaseomyces glabratus; assay: Antifungal activity against Candida glabrata isolate 4205 pretreated overnight with 0.5 times of caspofungin MIC measured after 48 hrs by broth microdilution method; assay type: functional
[26] = system: Nakaseomyces glabratus; assay: Antifungal activity against Candida glabrata isolate 4293 pretreated overnight with 0.5 times of amphotericin B MIC measured at 15 ug/disk after 24 hrs by halo assay; assay type: functional; details: read-out: IZ; procedure, shortened: as §4
[27] = system: Nakaseomyces glabratus; assay: Antifungal activity against Candida glabrata isolate 4293 pretreated overnight with 0.5 times of amphotericin B MIC measured after 48 hrs by broth microdilution method; assay type: functional
[28] = system: Nakaseomyces glabratus; assay: Antifungal activity against Candida glabrata isolate 4293 pretreated overnight with 0.125 times of caspofungin MIC measured at 5 ug/disk after 24 hrs by halo assay; assay type: functional; details: read-out: IZ; procedure, shortened: as §4
[29] = system: Nakaseomyces glabratus; assay: Antifungal activity against Candida glabrata isolate 4293 pretreated overnight with 0.5 times of amphotericin B MIC measured at 5 ug/disk after 24 hrs by halo assay; assay type: functional; details: read-out: IZ; procedure, shortened: as §4

## OC(Cn1cncn1)(Cn1cncn1)c1ccc(F)cc1F [FLUCONAZOLE]
[1]
  MIC: > 64 µg/mL
[2]
  MIC: 4 µg/mL (≈ 13.1 µM)
[3]
  MIC: 32 µg/mL (≈ 104 µM)
[4]
  MIC: 16 µg/mL (≈ 52.2 µM)
[5]
  MIC: 1 µg/mL (≈ 3.27 µM)

## CC[C@@H]([C@H](C)O)n1ncn(-c2ccc(N3CCN(c4ccc(OC[C@@H]5CO[C@@](Cn6cncn6)(c6ccc(F)cc6F)C5)cc4)CC3)cc2)c1=O [POSACONAZOLE]
[1]
  MIC: 0.5 µg/mL (≈ 0.713 µM)
[6]
  MIC: 1 µg/mL (≈ 1.43 µM)
[7]
  Activity: Active
[2]
  MIC: ≤ 0.03 µg/mL
[3]
  MIC: 0.25 µg/mL (≈ 0.357 µM)
[8]
  zone of inhibition at 15 µg/disc: 30 mm
[9]
  zone of inhibition at 15 µg/disc: 29.6 mm
[10]
  zone of inhibition at 15 µg/disc: 29 mm
[11]
  Activity: 6.2%
[12]
  MIC: ≤ 0.03 µg/mL
[13]
  MIC: 0.125 µg/mL (≈ 0.178 µM)
[14]
  MIC: 0.125 µg/mL (≈ 0.178 µM)
[15]
  zone of inhibition at 5 µg/disc: 26.8 mm
[16]
  zone of inhibition at 5 µg/disc: 29 mm
[17]
  Activity: 6.2%
[4]
  MIC: 0.06 µg/mL (≈ 0.0856 µM)
[18]
  zone of inhibition at 5 µg/disc: 27 mm
[19]
  MIC: 0.06 µg/mL (≈ 0.0856 µM)
[20]
  Activity: 0.01%
[21]
  Activity: 0.01%
[22]
  zone of inhibition at 15 µg/disc: 30 mm
[23]
  Activity: Active
[24]
  MIC: 0.5 µg/mL (≈ 0.713 µM)
[25]
  MIC: 0.06 µg/mL (≈ 0.0856 µM)
[26]
  zone of inhibition at 15 µg/disc: 29.8 mm
[27]
  MIC: 0.25 µg/mL (≈ 0.357 µM)
[28]
  zone of inhibition at 5 µg/disc: 28 mm
[29]
  zone of inhibition at 5 µg/disc: 28.4 mm
[5]
  MIC: ≤ 0.03 µg/mL
